Measurements: article PMC3401475 (Nucleic Acids Research, 2012)
One block for each compound: values may come before it.

What was measured:
(CUG)10 RNA = test: SPR binding to
Procedure, shortened: (§1)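 Streptavidin coupled to both flow cells of a CM5 dextran chip after EDC/NHS activation. 5'-Biotin RNA captured at 200–1000 RU; reference cell biotin-blocked. Compound concentrations flowed in HBS-N (0.01 M HEPES, 0.15 M NaCl, pH 7.4) […]. Dissociation ≥200 s, then 0.5 or 1 M NaCl regeneration. Duplicate injections, buffer-blank subtracted. Global 1:1 Langmuir fit. KD averaged over two chips with different RNA densities. t1/2 = ln2/koff.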

human fibroblast cells = test: MTT cell viability, human fibroblasts; type: cell-based; details: at concentrations up to 500 µM
[1] = Relative fluorescence quantum yield; type: physicochemical; details: in methanol, excitation 362 nm
(CCUG)10 RNA = test: SPR binding to
Procedure, shortened: as §1

C2C12 mouse myoblasts = test: MTT cell toxicity, mouse myoblasts; type: cell-based; details: 48 h, all concentrations tested
Procedure, shortened: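 C2C12 myoblasts in DMEM (10% FBS, 1% penicillin–streptomycin) grown to ~80% confluence at 37°C under CO2. Compound at varying concentrations (up to 1 mM), 48 h, 37°C. MTT in medium added for 4 h at 37°C, then isopropanol solubilisation; absorbance read at 600 nm.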

Apparent KD ((CUG)10 RNA; (CUG)10, HBS-N pH 7.4, average of two titrations): complete lack of binding
fluorescence quantum yield relative to quinine sulfate [1]: 0.64
Compound: CCc1nc2cc3ccccc3cc2cc1C(=O)O [Compound 2, ethylbenzo[g]quinoline carboxylic acid]
toxicity by MTT assay (human fibroblast cells): no toxicity

Residence time t1/2 ((CUG)10 RNA; (CUG)10, t1/2 = ln2/kd): 14 s
Kd ((CUG)10 RNA; read-out: Apparent KD, (CUG)10, HBS-N pH 7.4, average of two titrations): 409 nM
Residence time t1/2 ((CCUG)10 RNA; (CCUG)10, t1/2 = ln2/kd): 4 s
Kd ((CCUG)10 RNA; read-out: Apparent KD, (CCUG)10, HBS-N pH 7.4, average of two titrations): 1960 nM
Compound: NC[C@@H]1O[C@H](O[C@H]2[C@@H](O)[C@H](O[C@@H]3[C@@H](O)[C@H](N)C[C@H](N)[C@H]3O[C@H]3O[C@H](CN)[C@@H](O)[C@H](O)[C@H]3N)O[C@@H]2CO)[C@H](N)[C@@H](O)[C@@H]1O [Neomycin, Neomycin B]

Compound: CO[C@@]12[C@H](COC(N)=O)C3=C(C(=O)C(C)=C(N)C3=O)N1C[C@@H]1N[C@@H]12 [mitomycin C]
toxicity by MTT assay (C2C12 mouse myoblasts): significant toxicity
